According to ChEMBL document CHEMBL5131563, “Accelerated Identification of Cell Active KRAS Inhibitory Macrocyclic Peptides using Mixture Libraries and Automated Ligand Identification System (ALIS) Technology” (J Med Chem, 2022):
Where a SMILES comes first, the peptide text is derived from it. Bridges are numbered along the chain shown (N, C = ends). [ ]: non-standard residue; d: D form. Pro(3R-Ph) = O=C(O)[C@H]1NCC[C@@H]1c1ccccc1; Bip = N[C@@H](Cc1ccc(-c2ccccc2)cc1)C(=O)O; Lys(N3) = [N-]=[N+]=NCCCC[C@H](N)C(=O)O

Experiments:
GTPase KRas [1] = target: T1, GTPase KRas (Homo sapiens, UniProt P01116, G12D); test: Inhibition of recombinant biotinylated KRAS G12D mutant (unknown origin) assessed as inhibition of SOS-catalyzed nucleotide exchange preincubated for 60 mins followed by addition of human SOS protein and unlabeled GTP and measured after 60 mins by TR-FRET analysis
T1 sequence (P01116 whole entry G12D): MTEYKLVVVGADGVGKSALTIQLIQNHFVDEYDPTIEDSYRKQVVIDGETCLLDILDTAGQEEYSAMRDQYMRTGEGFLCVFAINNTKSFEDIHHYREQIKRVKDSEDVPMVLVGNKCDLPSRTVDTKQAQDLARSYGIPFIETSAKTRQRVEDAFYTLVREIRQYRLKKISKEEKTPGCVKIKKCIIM
Procedure, shortened: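 Biotinylated KRAS G12D was treated in EDTA buffer (1 h, RT), then loaded at 90 nM with 900 nM Bodipy-GDP and 15 nM Tb-streptavidin in Mg2+ buffer, HEPES pH 7.5 (6 h, RT). It was used at 1.5 nM assay solution with a 10-point, 3-fold DMSO compound series for 60 min at RT. A solution of 120 nM human SOS plus GTP was added for 60 min. The read-out was TR-FRET at 520/495 nm, normalized to DMSO and saturating-inhibitor controls, with a 4-parameter fit.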

[2] = Stability in human HeLa cell homogenate assessed as half life by LC-MS/MS analysis; type: ADME, cell-based
Procedure, shortened: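 HeLa cells suspended at 1 × 10^6 cells/mL, probe-sonicated on ice until homogeneous, stored frozen at –20 °C. Peptides incubated with homogenate (1 × 10^6 cells/mL equivalent); peptide loss over time quantified by LC-MS/MS to derive t1/2.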

GTPase KRas [3] = target: T1, GTPase KRas; test: Inhibition of KRAS in human ASPC1 cells harboring KRAS G12D mutant assessed as inhibition of ERK phosphorylation incubated for 2 hrs by AlphaScreen-based […] assay; type: cell-based
Procedure, shortened: (§1)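 AsPC-1 cells (KRAS G12D) were seeded at 15 000 cells/well in phenol-red-free RPMI with 10% FBS and 25 mM HEPES, then incubated overnight at 37 °C and 5% CO2. Medium was switched to serum-free before dosing. Cells were given a dose–response titration for 2 or 18 h at 37 °C, washed and lysed with protease inhibitors. Phospho-ERK and total ERK were read by AlphaScreen SureFire multiplex, using the pERK/total ERK ratio. Curves were fit with a 4-parameter logistic.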

GTPase KRas [4] = target: T1, GTPase KRas; test: Inhibition of KRAS in human ASPC1 cells harboring KRAS G12D mutant assessed as inhibition of ERK phosphorylation incubated for 18 hrs by AlphaScreen-based […] assay; type: cell-based; procedure, shortened: as §1
HeLa [5] = test: Cell permeability in human HeLa cells transfected with NanoLuc-HaloTag vector incubated for 4 hrs followed by treated with NanoBret618-azide ligand by NanoClick assay; type: ADME, cell-based
HeLa [6] = test: Cell permeability in human HeLa cells transfected with NanoLuc-HaloTag vector incubated for 18 hrs followed by treated with NanoBret618-azide ligand by NanoClick assay; type: ADME, cell-based

| IC50 (GTPase KRas [1]) | half-life [2] | IC50 (GTPase KRas [3]) | IC50 (GTPase KRas [4]) | EC50 (HeLa [5]) | EC50 (HeLa [6]) | Compound |
| --- | --- | --- | --- | --- | --- | --- |
| < 0.001 µM | > 6.2 h | 2.7 µM | 19 µM | 7.32 µM | 0.199 µM | CC[C@H](C)[C@@H]1NC(=O)[C@H](Cc2ccc(-c3ccccc3)cc2)NC(=O)[C@H](CC(C)C)NC(=O)[C@@H]2[C@H](c3ccccc3)CCN2C(=O)[C@@H](NC(=O)[C@H](CCCNC(=N)N)NC(=O)[C@H](CCCNC(=N)N)NC(=O)[C@H](CCCCN=[N+]=[N-])NC(C)=O)CSSC[C@@H](C(=O)N[C@@H](CCCNC(=N)N)C(=O)N[C@@H](CCCNC(=N)N)C(N)=O)NC(=O)[C@H](C(C)C)NC(=O)[C@@H]2CCCN2C(=O)[C@H](CC(=O)O)NC(=O)[C@H](Cc2ccc(O)cc2)NC(=O)[C@H](CO)NC1=O |
| < 0.001 µM | > 6.2 h | 3.3 µM | 33 µM | – | – | CC[C@H](C)[C@@H]1NC(=O)[C@H](Cc2ccc(-c3ccccc3)cc2)NC(=O)[C@H](CC(C)C)NC(=O)[C@@H]2[C@@H](c3ccccc3)CCN2CC(=O)[C@@H](NC(=O)[C@H](CCCNC(=N)N)NC(=O)[C@H](CCCNC(=N)N)NC(C)=O)CSSC[C@@H](C(=O)N[C@@H](CCCNC(=N)N)C(=O)N[C@@H](CCCNC(=N)N)C(N)=O)NC(=O)[C@H](C(C)C)NC(=O)[C@@H]2CCCN2C(=O)[C@H](CC(=O)O)NC(=O)[C@H](Cc2ccc(O)cc2)NC(=O)[C@H](CO)NC1=O |
| < 0.001 µM | > 6.2 h | 6.2 µM | 6.8 µM | 1.49 µM | 0.148 µM | CC(=O)N[C@@H](CCCCN=[N+]=[N-])C(=O)N[C@@H](CCCNC(=N)N)C(=O)N[C@@H](CCCNC(=N)N)C(=O)N[C@H]1CSSC[C@@H](C(=O)N[C@@H](CCCNC(=N)N)C(=O)N[C@@H](CCCNC(=N)N)C(N)=O)NC(=O)[C@H](C(C)C)NC(=O)[C@@H]2CCCN2C(=O)[C@H](CC(=O)O)NC(=O)[C@H](Cc2ccc(O)cc2)NC(=O)[C@H](CO)NC(=O)[C@H](C)NC(=O)[C@H](Cc2ccc(-c3ccccc3)cc2)NC(=O)[C@H](CC(C)C)NC(=O)[C@@H]2[C@@H](c3ccccc3)CCN2C1=O (Ac-[Lys(N3)]RRC[Pro(3R-Ph)]L[Bip]ASYDPVCRR-NH2; disulfide 4-14) |
